Where two headings read alike, the source gives them in different places.
What was measured:
Conductometry in DMSO = assay type: physicochemical; conditions: for Conductivity ΛM: 1.0 mM solution in DMSO; for Increase of molecular conductivity upon 10-fold dilution: diluted solutions 0.1 to 1.0 mM in DMSO
Method in brief: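 Test compound dissolved at 1.0 mM, or as indicated, in freshly distilled DMSO (conductivity ≤3 × 10−8 […]). Conductivity measured at 25 ± 2 °C immediately after complete dissolution, then after 24 h and after 48 h.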

PL^pro (SARS-CoV-2) = PL^pro (SARS-CoV-2) (Severe acute respiratory syndrome coronavirus 2, UniProt P0DTD1); assay: biochemical
3CL^pro (SARS-CoV-2) = 3CL^pro (SARS-CoV-2) (Severe acute respiratory syndrome coronavirus 2, UniProt P0DTD1); assay type: biochemical
SARS-CoV-2 PL^pro [1] = biological target: T1, SARS-CoV-2 PL^pro (Severe acute respiratory syndrome coronavirus 2, UniProt P0DTD1); assay: Zn-ejection assay with FluoZin-3; assay type: biochemical; conditions: 0.5 μM PLpro, 100 min
CaCo-2 cells = assay: Toxicity against host cells; assay type: cell-based, human; conditions: 25 to 500 μM, 24 h / 48 h
Method in brief: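 Caco-2 cells were grown to almost confluent monolayers in 96-well plates. Test compound was given as a DMSO stock (DMSO 0.2%) diluted in DMEM with 1% fetal calf serum and 50 mg L−1 gentamicin, at 25–500 μM. Exposure was 24 h and 48 h at 37 °C/5% CO2. Viability was measured by crystal violet staining as % of untreated control, in three independent experiments.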

SARS-CoV-2 PL^pro [2] = biological target: T1, SARS-CoV-2 PL^pro; assay: Michaelis-Menten kinetics with SARS-CoV-2 PLpro; assay type: biochemical
SARS-CoV-2 B.1 = assay: Antiviral activity against SARS-CoV-2 in Caco-2-F03 cells; assay type: cell-based; conditions: for Effect on viral activity at higher dosages: overlapping with toxicity
PL^pro (SARS-CoV) = PL^pro (SARS-CoV) (Severe acute respiratory syndrome coronavirus, UniProt P0C6X7); assay type: biochemical; conditions: read-out: IC50 PL^pro (SARS-CoV)
[3] = read-out: IC50 PL^pro (SARS-CoV-2), mean ± SD of 2 independent experiments
[4] = 3CL^pro, 50 μM, ± SD of 2 experiments

Compound | Conductivity ΛM (Conductometry in DMSO; 24 h) [S mol^−1 cm^2] | Conductivity ΛM (Conductometry in DMSO; 48 h) [S mol^−1 cm^2] | Conductivity ΛM (Conductometry in DMSO; start) [S mol^−1 cm^2] | IC50 (PL^pro (SARS-CoV-2); [3]) [nM] | Percentage of activity of the enzyme in presence of 50 μM of the test compound (3CL^pro (SARS-CoV-2); [4]) [%] | also measured
COc1ccc2c(c1)n(C(C)C)c[n+]2C(C)C.[Cl][Ag] [Ag-4a, 1,3-Diisopropyl-5-methoxy-benzimidazolium silver(I) chloride] | 2.25 | 2.40 | 2.15 | 220 ± 110 | 115 ± 4 | –
CC(=O)O.[Ag+].c1ccc(CN2[CH-]N(Cc3ccccc3)C(c3ccccc3)=C2c2ccccc2)cc1 [SBC3, reference compound] | 2.25 | 2.31 | 2.15 | – | – | Increase of molecular conductivity upon 10-fold dilution (Conductometry in DMSO): 2–4 fold; IC50 (PL^pro (SARS-CoV-2); read-out: IC50 PL^pro (SARS-CoV-2)): 260 ± 30 nM; Inhibition of 3CL^pro enzymatic activity (3CL^pro (SARS-CoV-2)): some moderate inhibition; Percentage of activity of the enzyme in presence of 50 μM of the test compound (3CL^pro (SARS-CoV-2)): >50 (70 ± 4%); IC50 (3CL^pro (SARS-CoV-2); read-out: IC50 3CL^pro (SARS-CoV-2)): > 50000 nM
CC(C)n1c[n+](C(C)C)c2ccccc21.[Cl][Ag] [Ag-3a, 1,3-Diisopropyl benzimidazolium silver(I) chloride] | 2.70 | 2.67 | 2.34 | 210 ± 20 | 116 ± 5 | Increase of molecular conductivity upon 10-fold dilution (Conductometry in DMSO): 2–4 fold
CCn1c[n+](CC)c2ccc(OC)cc21.[Ag][I] [Ag-2b, 1,3-Diethyl-5-methoxy-benzimidazolium silver(I) iodide] | 9.25 | 9.82 | 9.19 | 430 ± 60 | 115 ± 4 | –
CCn1c[n+](CC)c2ccc(OC)cc21.[Cl][Ag] [Ag-2a, 1,3-Diethyl-5-methoxy-benzimidazolium silver(I) chloride] | 3.13 | 3.37 | 2.94 | 180 ± 20 | 98 ± 15 | –
COc1ccc2c(c1)n(C(C)C)c[n+]2C(C)C [compound 4, 1,3-Diisopropyl-5-methoxy-benzimidazolium iodide] | – | – | – | – | – | IC50 (PL^pro (SARS-CoV-2)): > 100000 nM
COc1ccc2c(c1)n(C(C)C)c[n+]2C(C)C.[Ag][I] [Ag-4b, 1,3-Diisopropyl-5-methoxy-benzimidazolium silver(I) iodide] | 6.92 | 7.32 | 6.72 | 390 ± 70 | 116 ± 2 | Zn ejection efficacy (SARS-CoV-2 PL^pro [1]; 1.0 μM compound): low efficacy; Zn ejection efficacy (SARS-CoV-2 PL^pro [1]; 10 μM compound): high efficacy; Cytotoxicity against almost confluent Caco-2 cell layers (CaCo-2 cells): non-toxic up to 500 μM; Enzymatic activity (% of untreated control) (PL^pro (SARS-CoV-2); 0.75 μM, after 60 min): approx. 40%; Enzymatic turnover (% of untreated control) (PL^pro (SARS-CoV-2); 0.75 μM, from beginning up to 30 min of exposure): approx. 60%; Mechanism of inhibition (SARS-CoV-2 PL^pro [2]; Lineweaver-Burk, parallel lines): uncompetitive enzyme inhibitor; Ki (enzyme-substrate-inhibitor complex) (SARS-CoV-2 PL^pro [2]; uncompetitive model): 480 ± 220 nM; IC50 (SARS-CoV-2 B.1; read-out: IC50 antiviral efficacy (spike protein staining)): 580 nM; IC50 (PL^pro (SARS-CoV)): 13700 ± 1020 nM
CCn1c[n+](CC)c2ccccc21.[Ag][I] [Ag-1b, 1,3-Diethyl-benzimidazolium silver(I) iodide] | 9.31 | 9.70 | 8.44 | 240 ± 110 | 110 ± 0 | Effect on viral activity at higher dosages (SARS-CoV-2 B.1): completely terminated viral activity
CCn1c[n+](CC)c2ccccc21.[Cl][Ag] [Ag-1a, 1,3-Diethyl benzimidazolium silver(I) chloride] | 3.09 | 3.31 | 3.00 | 210 ± 30 | 106 ± 2 | –
CC(C)n1c[n+](C(C)C)c2ccccc21.[Ag][I] [Ag-3b, 1,3-Diisopropyl benzimidazolium silver(I) iodide] | 7.00 | 6.69 | 6.67 | 190 ± 40 | 111 ± 14 | Increase of molecular conductivity upon 10-fold dilution (Conductometry in DMSO): only slightly increased; Effect on viral activity at higher dosages (SARS-CoV-2 B.1): completely terminated viral activity
CCN(CC)C(=S)SSC(=S)N(CC)CC [Disulfiram, reference compound] | – | – | – | – | – | Zn ejection efficacy (SARS-CoV-2 PL^pro [1]; 1.0 μM compound): low efficacy; Zn ejection efficacy (SARS-CoV-2 PL^pro [1]; 10 μM compound): high efficacy
O=[N+]([O-])[O-].[Ag+] [AgNO3, silver nitrate, reference compound] | 38 | 38 | 38 | 700 ± 270 | 97 ± 6 | Conductivity (Conductometry in DMSO; in DMSO, periods up to 48 h): 38 S mol^−1 cm^2; IC50 (PL^pro (SARS-CoV)): 12000 ± 870 nM

From article PMC10357933 (RSC Medicinal Chemistry, 2023)
